# Source: ChEMBL document CHEMBL5058577, “EUbOPEN Chemogenomics Library 2 (Multiplex)” (2022)
# Test system: U2OS
# Assay: Multiplex assay against U2OS
# Type: toxicity, cell-based
# Conditions: human
# In short: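 Live cells were stained at seeding with Hoechst33342, BioTracker Green Microtubule Cytoskeleton Dye, MitoTracker Red and Annexin V Alexa Fluor 680. Following compound addition, they were imaged on a CQ1 microscope at 37°C and 5% CO2 and gated by CellPathfinder machine learning into Hoechst high-intensity objects or normal cells, with normal cells split into healthy, pyknosed or fragmented nuclei and pyknosed cells into mitotic or apoptotic. Tubulin, mitochondrial-mass and membrane-permeability phenotypes are per cents of healthy-nucleus cells.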
# [1] = 12 h, 1 µM, compound concentration 1 uM, replicate 1
# [2] = 12 h, 1 µM, compound concentration 1 uM, replicate 2
# [3] = 12 h, 10 µM, compound concentration 10 uM, replicate 1
# [4] = 12 h, 10 µM, compound concentration 10 uM, replicate 2
# [5] = 24 h, 1 µM, compound concentration 1 uM, replicate 1
# [6] = 24 h, 1 µM, compound concentration 1 uM, replicate 2
# [7] = 24 h, 10 µM, compound concentration 10 uM, replicate 1
# [8] = 24 h, 10 µM, compound concentration 10 uM, replicate 2
# [9] = 48 h, 1 µM, compound concentration 1 uM, replicate 1
# [10] = 48 h, 1 µM, compound concentration 1 uM, replicate 2
# [11] = 48 h, 10 µM, compound concentration 10 uM, replicate 1
# [12] = 48 h, 10 µM, compound concentration 10 uM, replicate 2
smiles,measurement,setting,value
Cc1sc2c(c1C)C(c1ccc(Cl)cc1)=N[C@@H](CC(=O)NCCCCCCCCNC(=O)COc1cccc3c1C(=O)N(C1CCC(=O)NC1=O)C3=O)c1nnc(C)n1-2 (stereo partly specified),Population Apoptotic (%),[1],93%
same,Population Fragmented Nuclei (%),[1],43%
same,Population Healthy Nuclei (%),[1],49%
same,Population Hoechst High Intensity Objects (%),[1],11%
same,Population Membrane Permeable-Phenotype (%),[1],9%
same,Population Mitochondria Different-Phenotype (%),[1],4%
same,Population Mitotic Cells (%),[1],6%
same,Population Normal (%),[1],88%
same,Population Pyknosed Nuclei (%),[1],6%
same,Population Tubulin-Different-Phenotype (%),[1],5%
same,Total Cell Count,[1],269
same,Population Apoptotic (%),[2],87%
same,Population Fragmented Nuclei (%),[2],13%
same,Population Healthy Nuclei (%),[2],80%
same,Population Hoechst High Intensity Objects (%),[2],0%
same,Population Membrane Permeable-Phenotype (%),[2],5%
same,Population Mitochondria Different-Phenotype (%),[2],1%
same,Population Mitotic Cells (%),[2],12%
same,Population Normal (%),[2],99%
same,Population Pyknosed Nuclei (%),[2],5%
same,Population Tubulin-Different-Phenotype (%),[2],3%
same,Total Cell Count,[2],136
same,Population Apoptotic (%),[3],86%
same,Population Fragmented Nuclei (%),[3],31%
same,Population Healthy Nuclei (%),[3],55%
same,Population Hoechst High Intensity Objects (%),[3],5%
same,Population Membrane Permeable-Phenotype (%),[3],2%
same,Population Mitochondria Different-Phenotype (%),[3],4%
same,Population Mitotic Cells (%),[3],13%
same,Population Normal (%),[3],94%
same,Population Pyknosed Nuclei (%),[3],13%
same,Population Tubulin-Different-Phenotype (%),[3],0%
same,Total Cell Count,[3],233
same,Population Apoptotic (%),[4],100%
same,Population Fragmented Nuclei (%),[4],19%
same,Population Healthy Nuclei (%),[4],75%
same,Population Hoechst High Intensity Objects (%),[4],0%
same,Population Membrane Permeable-Phenotype (%),[4],17%
same,Population Mitochondria Different-Phenotype (%),[4],12%
same,Population Mitotic Cells (%),[4],0%
same,Population Normal (%),[4],99%
same,Population Pyknosed Nuclei (%),[4],4%
same,Population Tubulin-Different-Phenotype (%),[4],12%
same,Total Cell Count,[4],117
same,Population Apoptotic (%),[5],100%
same,Population Fragmented Nuclei (%),[5],42%
same,Population Healthy Nuclei (%),[5],51%
same,Population Hoechst High Intensity Objects (%),[5],11%
same,Population Membrane Permeable-Phenotype (%),[5],8%
same,Population Mitochondria Different-Phenotype (%),[5],3%
same,Population Mitotic Cells (%),[5],0%
same,Population Normal (%),[5],88%
same,Population Pyknosed Nuclei (%),[5],6%
same,Population Tubulin-Different-Phenotype (%),[5],5%
same,Total Cell Count,[5],297
same,Population Apoptotic (%),[6],92%
same,Population Fragmented Nuclei (%),[6],12%
same,Population Healthy Nuclei (%),[6],80%
same,Population Hoechst High Intensity Objects (%),[6],2%
same,Population Membrane Permeable-Phenotype (%),[6],5%
same,Population Mitochondria Different-Phenotype (%),[6],2%
same,Population Mitotic Cells (%),[6],7%
same,Population Normal (%),[6],97%
same,Population Pyknosed Nuclei (%),[6],7%
same,Population Tubulin-Different-Phenotype (%),[6],4%
same,Total Cell Count,[6],174
same,Population Apoptotic (%),[7],100%
same,Population Fragmented Nuclei (%),[7],34%
same,Population Healthy Nuclei (%),[7],53%
same,Population Hoechst High Intensity Objects (%),[7],8%
same,Population Membrane Permeable-Phenotype (%),[7],4%
same,Population Mitochondria Different-Phenotype (%),[7],5%
same,Population Mitotic Cells (%),[7],0%
same,Population Normal (%),[7],91%
same,Population Pyknosed Nuclei (%),[7],12%
same,Population Tubulin-Different-Phenotype (%),[7],2%
same,Total Cell Count,[7],245
same,Population Fragmented Nuclei (%),[8],27%
same,Population Healthy Nuclei (%),[8],65%
same,Population Hoechst High Intensity Objects (%),[8],0%
same,Population Membrane Permeable-Phenotype (%),[8],21%
same,Population Mitochondria Different-Phenotype (%),[8],9%
same,Population Normal (%),[8],99%
same,Population Pyknosed Nuclei (%),[8],7%
same,Population Tubulin-Different-Phenotype (%),[8],14%
same,Total Cell Count,[8],130
same,Population Apoptotic (%),[9],91%
same,Population Fragmented Nuclei (%),[9],35%
same,Population Healthy Nuclei (%),[9],53%
same,Population Hoechst High Intensity Objects (%),[9],10%
same,Population Membrane Permeable-Phenotype (%),[9],6%
same,Population Mitochondria Different-Phenotype (%),[9],1%
same,Population Mitotic Cells (%),[9],8%
same,Population Normal (%),[9],89%
same,Population Pyknosed Nuclei (%),[9],10%
same,Population Tubulin-Different-Phenotype (%),[9],2%
same,Total Cell Count,[9],353
same,Population Apoptotic (%),[10],90%
same,Population Fragmented Nuclei (%),[10],12%
same,Population Healthy Nuclei (%),[10],79%
same,Population Hoechst High Intensity Objects (%),[10],1%
same,Population Membrane Permeable-Phenotype (%),[10],4%
same,Population Mitotic Cells (%),[10],9%
same,Population Normal (%),[10],98%
same,Population Pyknosed Nuclei (%),[10],7%
same,Population Tubulin-Different-Phenotype (%),[10],1%
same,Total Cell Count,[10],270
same,Population Apoptotic (%),[11],100%
same,Population Fragmented Nuclei (%),[11],36%
same,Population Healthy Nuclei (%),[11],51%
same,Population Hoechst High Intensity Objects (%),[11],7%
same,Population Membrane Permeable-Phenotype (%),[11],9%
same,Population Mitochondria Different-Phenotype (%),[11],4%
same,Population Mitotic Cells (%),[11],0%
same,Population Normal (%),[11],92%
same,Population Pyknosed Nuclei (%),[11],12%
same,Population Tubulin-Different-Phenotype (%),[11],4%
same,Total Cell Count,[11],289
same,Population Fragmented Nuclei (%),[12],25%
same,Population Healthy Nuclei (%),[12],70%
same,Population Hoechst High Intensity Objects (%),[12],2%
same,Population Membrane Permeable-Phenotype (%),[12],10%
same,Population Normal (%),[12],97%
same,Population Pyknosed Nuclei (%),[12],4%
same,Population Tubulin-Different-Phenotype (%),[12],7%
same,Total Cell Count,[12],179
